Measured values pooled from the literature.
Matrix: plasma

| Structure (SMILES) | species | route | dose | bioavailability [%] |
| --- | --- | --- | --- | --- |
| COc1cc(-c2cc(C(C)=O)n3ccccc23)c(OC)cc1Cn1ccnc1 | male Sprague-Dawley rat | oral | 5 mg/kg | 50.3 |
| COc1ccc(N(Cc2csc(-c3ccccc3)n2)C(=O)CCCCCC(=O)NO)cc1 | female Sprague-Dawley rat | oral | – | 10.3 |
| CCCCC(=O)Nc1ccc(-c2ccc3ncn(CCC)c(=O)c3c2)cn1 | male rat | oral | 10 mg/kg | 21.1 |
| CC(C)C[C@H](NC(=O)NCc1cn(-c2ccccc2C(=O)OCn2cc(F)c(=O)[nH]c2=O)nn1)C(=O)NO | male Sprague-Dawley rat | oral | 50 mg/kg | ~0.64 |
| Cc1cc(S(=O)(=O)N[C@H]2CC[C@H](CN3CCN(c4ccc(C5CCC(=O)NC5=O)c(Cl)c4)CC3)CC2)ccc1Nc1ncc(C(F)(F)F)c(N2CCC[C@](C)(O)C2)n1 (stereo partly shown) | rat | oral | 10 mg/kg | 25 |
| COc1nc(-c2cccc(-c3ccccc3)c2C)ccc1CNCCNC(=O)CCCCCCCCCCC(=O)N1CCN(CCNC(=O)c2cc3c(=O)n4cccc(C)c4nc3n(CCc3cccs3)c2=N)CC1 | male Sprague-Dawley rat | intraperitoneal | 4 mg/kg | 74.8 |
| Cc1cc(S(=O)(=O)N[C@H]2CC[C@H](CN3CCN(c4cccc(NC5CCC(=O)NC5=O)c4)CC3)CC2)ccc1Nc1ncc(C(F)(F)F)c(N2CCC[C@](C)(O)C2)n1 (stereo partly shown) | rat | oral | 10 mg/kg | 13 |
| C[C@H]1Oc2cc(cnc2N)-c2c(nn(C)c2C#N)CN(C)C(=O)c2ccc(F)cc21 | Sprague-Dawley rat | oral | – | 8.6 |
| Cc1cc(S(=O)(=O)NC2CC(N3CCN(CC4CCN(c5ccc6c(c5F)n(C)c(=O)n6C5CCC(=O)NC5=O)CC4)CC3)C2)ccc1Nc1ncc(C(F)(F)F)c(N2CCCC(C)(O)C2)n1 (stereo not shown) | rat | oral | 10 mg/kg | 1 |
| O=C1CCC(N2Cc3cc(C4CCN(Cc5ccccc5)CC4)ccc3C2=O)C(=O)N1 (stereo not shown) | male Sprague-Dawley rat | oral | 3 mg/kg | 36.2 |
